Test results: publication PMC9891257 (RNA, 2023)
Where “and” joins values, the source holds several entries; their conditions need not be identical. Identical values can stand only once.

How the values were obtained:
murine eIF4E = murine eIF4E (Mus musculus, UniProt P63073); assay: Thermal stability of eIF4E by DSF in the presence of cap analogs; format: binding; conditions: for Tm (at 100 μM of ligand): murine eIF4E, 100 μM ligand, apo form 38.42; for ΔTm (at 100 μM of ligand): in relation to eIF4E in apo form
Summary of the method: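 Murine eIF4E (aa 28–217), 4 μM final, with 5× SYPRO Orange in HEPES/KOH pH 7.2, 100 mM KCl, 0.5 mM EDTA, 1 mM DTT. Test compound at 100 μM final (single point) or 1–100 μM series. Heated 22–95°C at 0.5°C/30 sec, fluorescence read each step. Normalized signal fitted to a two-state denaturation model for Tm. ΔTm is relative to apo eIF4E. Apparent Kd is from ΔTm change with rising ligand concentration.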

[1] = tested on: Rabbit reticulocyte lysate; assay: Translation of luciferase mRNA capped with cap analogs in RRL system; format: biochemical; conditions: for Relative cap-dependent translation efficiency / Relative translation efficiency: Rabbit reticulocyte lysate; for Relative cap-dependent translation efficiency: relative to m^7GpppG; for Relative translation efficiency: relative to m^7GpppG-capped transcript
Summary of the method: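 Firefly luciferase mRNA made by SP6 transcription of PCR template, 1 h at 37°C, with 0.5 mM ATP/CTP/UTP, 0.1 mM GTP, 0.5 mM cap analog (cap:GTP 5:1). Then DNase I treatment. Translated in 40% Flexi rabbit reticulocyte lysate with 0.01 mM amino acids, 0.9 mM Mg acetate, 190 mM K acetate. Lysate preincubated 60 min at 30°C, then 60 min with mRNA. Luciferase luminescence expressed relative to m7GpppG-capped mRNA.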

SP6 RNA polymerase = molecular target: T1, SP6 RNA polymerase (Enterobacteria phage SP6, UniProt P06221); assay: Efficiency of cap analog incorporation into short RNA25 in IVT; format: biochemical; conditions: RNA25nt, densitometry
T1 sequence (P06221 1-874): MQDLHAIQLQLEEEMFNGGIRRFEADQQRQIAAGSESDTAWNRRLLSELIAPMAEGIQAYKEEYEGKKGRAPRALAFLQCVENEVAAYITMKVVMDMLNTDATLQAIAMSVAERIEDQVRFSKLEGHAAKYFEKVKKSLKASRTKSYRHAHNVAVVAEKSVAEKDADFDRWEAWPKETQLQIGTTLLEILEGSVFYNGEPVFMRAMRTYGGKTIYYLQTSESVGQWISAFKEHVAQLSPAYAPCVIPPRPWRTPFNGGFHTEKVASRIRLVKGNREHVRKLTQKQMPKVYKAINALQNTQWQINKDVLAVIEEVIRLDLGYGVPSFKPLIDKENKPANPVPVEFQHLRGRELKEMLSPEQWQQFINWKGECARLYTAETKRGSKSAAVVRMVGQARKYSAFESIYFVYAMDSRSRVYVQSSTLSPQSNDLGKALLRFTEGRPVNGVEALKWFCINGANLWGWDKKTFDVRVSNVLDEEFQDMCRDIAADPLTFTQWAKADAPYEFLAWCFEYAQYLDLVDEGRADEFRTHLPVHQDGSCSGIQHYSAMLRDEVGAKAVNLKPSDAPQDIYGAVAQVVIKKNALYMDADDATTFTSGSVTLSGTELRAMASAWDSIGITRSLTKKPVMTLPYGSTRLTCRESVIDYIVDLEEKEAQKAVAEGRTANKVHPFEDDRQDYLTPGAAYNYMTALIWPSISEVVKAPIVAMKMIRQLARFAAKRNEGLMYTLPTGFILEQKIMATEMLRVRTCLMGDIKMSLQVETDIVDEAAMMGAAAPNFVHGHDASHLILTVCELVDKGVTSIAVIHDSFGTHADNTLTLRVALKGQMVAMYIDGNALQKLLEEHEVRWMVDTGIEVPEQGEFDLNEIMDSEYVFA
Summary of the method: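 DNase I digestion. 3′ ends trimmed with DNAzyme (30 pmol per 400 ng RNA, 50 mM Tris pH 7.4, 50 mM MgCl2, 1 h, 37°C), giving 25-nt RNA. Capped versus uncapped pppRNA bands quantified densitometrically.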

hNudt16 = hNudt16 (Homo sapiens, UniProt Q96DE0); assay: 5′ cap hydrolysis of analog-capped RNA25 with hNudt16; format: biochemical; conditions: 30 min reaction with hNudt16; for % of hydrolysis SP6 product: RNA made with SP6 polymerase; for % of hydrolysis T7 product: RNA made with T7 polymerase
Summary of the method: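 Substrate: 50 ng 25-nt cap-analog RNA with trimmed 3′ ends. Digested with 2.5 µM hNudt16 in 40 mM Tris pH 7.9, 100 mM NaCl, 6 mM MgCl2, 2 mM DTT for 30 min at 37°C. Stopped with formamide loading dye, 5 min at 75°C. Run on 15% polyacrylamide/7 M urea, SYBR Gold stain. Hydrolysis = densitometric % loss of capped band; mean ± SD, three experiments. Orientation inferred from hydrolysis pattern.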

[2] = molecular target: cap-dependent translation in RRL system; format: biochemical, rabbit; conditions: inhibition of ARCA-mRNA luciferase translation in RRL system; mean ± SD
Summary of the method: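 Flexi rabbit reticulocyte lysate preincubated 60 min at 30°C under cap-dependent conditions. Then m2^7,3′O GpppG-capped firefly luciferase mRNA was added together with increasing concentrations of cap analog, and incubated a further 60 min at 30°C. Luminescence read immediately. IC50 by nonlinear regression; mean ± SD of ≥3 independent replicates. Ratio expresses IC50 relative to m7GpppG control.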

[3] = tested on: cap-dependent translation; conditions: translation inhibition; ref Wojcik et al. 2021; cited from earlier work

murine eIF4E, sequence (P63073 28-217): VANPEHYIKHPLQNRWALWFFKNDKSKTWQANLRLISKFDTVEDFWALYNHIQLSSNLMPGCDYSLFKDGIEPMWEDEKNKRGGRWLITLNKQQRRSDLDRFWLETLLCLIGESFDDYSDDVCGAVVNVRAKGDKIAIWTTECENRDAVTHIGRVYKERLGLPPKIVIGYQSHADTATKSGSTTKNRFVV
hNudt16, sequence (Q96DE0 whole entry): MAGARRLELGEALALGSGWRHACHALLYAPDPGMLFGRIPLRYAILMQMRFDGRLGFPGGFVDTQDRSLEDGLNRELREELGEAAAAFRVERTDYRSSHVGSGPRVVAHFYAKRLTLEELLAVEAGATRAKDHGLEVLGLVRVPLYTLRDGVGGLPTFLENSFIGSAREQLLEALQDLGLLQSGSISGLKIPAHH

| Tm (at 100 μM of ligand) (murine eIF4E) [°C] | translation level in comparison to m^7GpppG-capped transcript ([1]; RRL) [%] | Relative cap-dependent translation efficiency [1] | Relative translation efficiency [1] | capped fraction (capping efficiency) (SP6 RNA polymerase) [%] | % of hydrolysis SP6 product (hNudt16) | % of hydrolysis T7 product (hNudt16) [%] | ΔTm (at 100 μM of ligand) (murine eIF4E) | ΔTm (at 100 μM of ligand) (murine eIF4E; listed as m2^7,3'OGpppG) [°C] | Relative translation efficiency ([1]; listed as m2^7,3'-OGpppG) | IC50 [2] [µM] | Compound | IC50 [3] [µM] |
| --- | --- | --- | --- | --- | --- | --- | --- | --- | --- | --- | --- | --- |
| 38.62 | ~10 | 0 | 0.09 ± 0.06 | – | – | – | – | – | – | – | Nc1nc2c(ncn2[C@@H]2O[C@H](COP(=O)(O)OP(=O)(O)OP(=O)(O)OC[C@H]3O[C@@H](n4cnc5c(N)ncnc54)[C@H](O)[C@@H]3O)[C@@H](O)[C@H]2O)c(=O)[nH]1 [ApppG] | – |
| – | – | – | – | 85.3 ± 0.8 | 86.2 ± 3.9% and 86.18% | 82.06 | – | – | – | – | Nc1nc2c(ncn2[C@@H]2O[C@H](COP(=O)(O)OP(=O)(O)OP(=O)(O)OC[C@H]3O[C@@H](n4cnc5c(=O)[nH]c(N)nc54)[C@H](O)[C@@H]3O)[C@@H](O)[C@H]2O)c(=O)[nH]1 [GpppG] | – |
| 47.53 | – | 1.53 ± 0.20 | 1.47 | 65.8 ± 2.4 | 8.7 ± 2.0% | 4.81 | around 10 °C | 9.11 | 1.47 ± 0.17 | – | CO[C@H]1[C@@H](O)[C@H]([n+]2cn(C)c3c(=O)[nH]c(N)nc32)O[C@@H]1COP(=O)([O-])OP(=O)(O)OP(=O)(O)OC[C@H]1O[C@@H](n2cnc3c(=O)[nH]c(N)nc32)[C@H](O)[C@@H]1O [m2^7,3′OGpppG] | – |
| 48.10 | – | 1 | 1 | 74.3 ± 3.5 | 45.74% | 32.24 | – | – | – | 8.94 ± 0.86 | Cn1c[n+]([C@@H]2O[C@H](COP(=O)(O)OP(=O)([O-])OP(=O)(O)OC[C@H]3O[C@@H](n4cnc5c(=O)[nH]c(N)nc54)[C@H](O)[C@@H]3O)[C@@H](O)[C@H]2O)c2nc(N)[nH]c(=O)c21 [m^7GpppG] | 11.4 ± 2.4 |
